Source: paper PMC4500736 (Journal of neuroscience methods, 2015)
Where no end group is shown, it is not given here.

Assays:
[1] = test system: unilateral 6-OHDA lesioned F344 rats; assay: DA and DA metabolite levels; format: in vivo, rat; conditions: 5 weeks post 6-OHDA, 300 μg intranasal daily, p < 0.01
normal F344 rats = format: in vivo, rat; conditions: 300 μg intranasal 5 days a week for 3 weeks, p < 0.05
Outline: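 Normal F344 rats under light isoflurane (~1.0–3.0% with […]), supine. Striatum and SN harvested as 2 mm sections, frozen −80 °C. DA, DOPAC, HVA by HPLC-EC (ng/g wet tissue); turnover ratios; one-way ANOVA, Bonferroni.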

[2] = test system: unilateral 6-OHDA lesioned F344 rats; assay: d-amphetamine-induced rotation in 6-OHDA-lesioned rats; format: in vivo, rat; conditions: animals taken out to 6 weeks (data not shown), n = 3 DNSP-11, n = 2 vehicle
[3] = test system: unilateral 6-OHDA lesioned F344 rats; assay: TH+ fiber density in the SNpr of 6-OHDA lesioned rats; format: in vivo, rat; conditions: mean ± SEM
Outline: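 Unilateral 3-site striatal 6-OHDA lesion (right hemisphere). Intranasal test compound 300 μg or vehicle daily for 7 days pre-lesion, ~60 min before infusion, then 35 ± 3 days. Midbrain fixed in 4% paraformaldehyde for 24 h, then 15 & 30% sucrose; 30 μm coronal sections. Ipsilateral SNpr TH+ immunoreactive area measured at −5.24, −5.60 and −5.96 mm from bregma. Two-tailed unpaired t-test.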

[4] = dissolved in 0.9% sterile saline; cited from earlier work

PPEAPAEDRSL-NH2 [DNSP-11, Dopamine neuron stimulating peptide-11]
reduction in DA turnover in the ipsilateral side to the lesion compared to vehicle [1]: 39%
increase in DA turnover in the SN compared to vehicle (normal F344 rats): 34%
increase in DA turnover in the striatum compared to vehicle (normal F344 rats): 25%
reduction in d-amphetamine-induced rotations compared to vehicle [2]: 21%
Fiber Density for the Lesioned SNpr, Rostral ([3]; n = 6, vehicle 0.20 ± 0.03): 0.26 ± 0.09
Fiber Density for the Lesioned SNpr, Middle ([3]; n = 6, vehicle 0.22 ± 0.07): 0.41 ± 0.20
Fiber Density for the Lesioned SNpr, Caudal ([3]; n = 6, vehicle 1.10 ± 0.67): 0.91 ± 0.41
stability in 0.9% sterile saline [4]: stable
